# High-throughput results deposited in PubChem by Johns Hopkins Ion Channel Center.
# hERG rescue: compounds protecting human hERG from proarrhythmic drug block | Q12809 | CHO-hERG, FluxOR thallium flux, dofetilide IC70 present | activation (rescue from dofetilide block), less the hit threshold, % at 10 µM | 310,000 compounds, 0.51% hits;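 active means activation above the mean of controls blocked by dofetilide plus 5 SD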;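 further: thallium influx through hERG after potassium depolarization seen as dye fluorescence rise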
# KCNQ1 block: human KCNQ1 channel inhibition. P51787. CHO-K1 KCNQ1, FluxOR thallium flux fluorescence; hits give high values. B-score at 10 µM. 310,000 compounds, 1.3% hits. AID 2642;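 active means compounds whose thallium flux B-score, printed positive for inhibition, exceeds three library SD while starting fluorescence stays within three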;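 further: channel opened by potassium depolarization with thallium stimulus after 20 min compound exposure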
# KCNK3 inh: human KCNK3 channel inhibition, primary screen; CHO-KCNK3 thallium flux, FluxOR fluorescence; hits give low values; 340,000 compounds, 0.84% hits; B-score at 10 µM; O14649;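 active means B-score under library mean minus 4 SD, starting fluorescence ratio at most library mean plus 5 SD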;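 further: more negative B-score means stronger inhibition of thallium flux through KCNK3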
# KCNQ1 pot: human KCNQ1 channel potentiation or activation; 310,000 compounds, 0.35% hits; P51787; CHO-K1 KCNQ1, thallium flux FluxOR fluorescence; hits give high values; AID 2648; B-score at 10 µM;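 active means fluorescence ratio B-score, a plate-corrected score, at least three library SD, with initial intensity B-score within 5 SD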
#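 Assay system: stable KCNQ1 CHO-K1 line; medium: assay buffer, equal DMSO in all wells; timing: 90 min dye loading and 20 min compound exposure, both at room temperature; technique: kinetic FluxOR thallium fluorescence, 10-s 1-Hz baseline, 110-s post-stimulus read; read-out basis: B score of baseline-normalized fluorescence ratio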
# KCNK9 block: inhibitors of human KCNK9 two-pore domain potassium channel | Q9NPC2 | HEK293 KCNK9, FluxOR thallium flux fluorescence; hits give low values | B-score at 10 µM | 310,000 compounds, 1.2% hits;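 active means ratio B-score over 3 SD below the library mean, with starting fluorescence within 5 SD of its mean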;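 further: negative B-score means less thallium flux so channel inhibition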
# KCNK3 inh conf: confirmation of human KCNK3 two-pore domain potassium channel inhibitors; shares compounds with KCNK3 inh; CHO-KCNK3 thallium flux, FluxOR fluorescence; 0% buffer, 100% carvedilol maximal block; ratio percent of control, % at 10 µM; 2,400 compounds, 99% hits; AID 651638;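 active means ratio percent of control, averaged over triplicates, above buffer control mean plus 5 SD, cut at about 64% in these data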;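 further: ratio is the fluorescence rise from min to max over baseline after thallium stimulus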
# KCNK3 noninduced: activity in cells without induced KCNK3 expression; shares compounds with KCNK3 inh; non-induced KCNK3 parental cells, FluxOR thallium flux; hits give low values; thallium flux ratio (lower = more inhibition) at 10 µM; 2,400 compounds, 40% hits; AID 651747;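 active means thallium flux ratio, averaged over three wells, more than 5 SD below the buffer control mean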;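 further: host cells are CHO cells without KCNK3 induction; ratio is peak minus trough fluorescence over baseline then normalized to buffer controls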
# An asterisk follows results filed as active; i = inactive; . = not tested or not shown. This is a sample that favours compounds with a hit; in the whole collection about 3.1% have one here.
SMILES,hERG rescue,KCNQ1 block,KCNK3 inh,KCNQ1 pot,KCNK9 block,KCNK3 inh conf,KCNK3 noninduced
COc1ccccc1OCCCn1cc(C(=O)C2CC2)c2ccccc21,-14,i,-8.8*,i,i,111*,i
COC(=O)C1=C(c2ccc(C(C)=O)cc2)C[C@@H]2CC[C@H]1N2C(=O)N1CCC(C)CC1,.,.,i,.,.,.,.
CCN(CC)c1ccc(/C=C/[N+](=O)[O-])cc1,-45,6*,-14*,i,i,133*,0.09*
CCN(CC(=O)Nc1ccc(C#N)c(Cl)c1)CC(=O)NC(C)(C)C,-2,i,i,i,i,.,.
Cc1c(C(=O)c2cccc3ccccc23)c2cccc3c2n1[C@H](CN1CCOCC1)CO3,-3,i,-11*,i,i,80*,0.16*
CCCCC/C(=N/O)c1c(C)[nH]c2ccccc12,-4,i,i,i,i,.,.
O=C(NCc1cccnc1)C(Cl)(Cl)Cl,-4,i,i,i,i,.,.
N#Cc1ccc(NC(=O)CCNC(=O)c2ccco2)cc1Cl,-10,i,-10*,i,i,95*,0.15*
Cc1cccc(CC(c2cccc(C)c2)N(C)C)c1 (centres undefined),.,.,i,.,.,.,.
